# Screens deposited in PubChem BioAssay by several laboratories.
# FLuc inhib CS – firefly luciferase enzyme inhibitors, primary screen, artefact control for luciferase-based inhibitor screens, biochemical, luminescence, ATPLite; inhibition, % at 10 µM; 1.5% of 200,000 active; 10 min; Luciferin 4-monooxygenase (Photinus pyralis), P08659;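 active = inhibition above about 50% when tested at 10 µM, limit read from the data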
# Target sequence (P08659 whole entry, looked up): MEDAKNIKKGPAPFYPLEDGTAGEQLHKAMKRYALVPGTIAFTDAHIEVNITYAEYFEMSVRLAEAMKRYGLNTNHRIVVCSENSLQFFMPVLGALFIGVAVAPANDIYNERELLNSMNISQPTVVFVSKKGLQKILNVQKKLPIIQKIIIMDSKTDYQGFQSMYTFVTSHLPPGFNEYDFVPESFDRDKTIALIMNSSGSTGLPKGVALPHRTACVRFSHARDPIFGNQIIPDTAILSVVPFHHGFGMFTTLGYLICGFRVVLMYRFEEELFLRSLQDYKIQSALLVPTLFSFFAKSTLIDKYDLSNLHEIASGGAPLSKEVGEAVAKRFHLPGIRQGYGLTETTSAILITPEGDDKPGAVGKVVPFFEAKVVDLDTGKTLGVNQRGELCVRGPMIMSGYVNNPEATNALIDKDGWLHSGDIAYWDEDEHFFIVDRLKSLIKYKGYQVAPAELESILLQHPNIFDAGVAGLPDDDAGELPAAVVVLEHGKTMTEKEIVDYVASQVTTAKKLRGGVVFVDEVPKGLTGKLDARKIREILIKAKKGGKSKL
# STAT1 act – STAT1 signaling activators, primary screen, cell-based, HTS, luciferase reporter. 2.6% of 200,000 active. activation (% of control), % at 5.5 µM. NIH 3T3 STAT1-luciferase reporter, IFN-gamma, luminescence; 100% = IFN-gamma alone, no compound;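 active = activation above the screen-wide mean activation plus 3 SD, cut at about 130% in these data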;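 note: raw ratio to IFN-gamma control signal so 100% means no change and 0% no light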
# FLuc act counter – FLuc activators, initial screening, artefact control for FLuc-dependent activation tests, biochemical, ATPlite luminescence | activation factor at 10 µM | AID 1027, 2008 | Luciferin 4-monooxygenase (Photinus pyralis), P08659 | ATPlite luciferase biochemical, 10 min; 0 = ATP-free wells, 1 = DMSO control | 200,000 tested, under 10 active;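 active = luciferase activation factor, scaled between plate controls, of at least 2 with compound at 10 µM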
#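 Assay system – cell-free luciferase reagent · Medium – PBS-based ATP solution · Dosing – test compounds dosed from 2 mM stocks in 100% DMSO · Timing – 10 min, room temperature · Technique – light output (luminescence) · Measure – luminescence gain marking luciferase activators · Controls – No-ATP low control, compound-free enzyme-plus-ATP high control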
# NF-kB neuron act – activators of NF-kB expression in neurons, primary screen, cell-based, HTS; human neuronal cells, NF-kB reporter expression; stronger effect = higher value; fold change at 12.5 µM; 1.6% of 190,000 active; AID 1239, 2008; in the data active = fold change above about 3.3
# APP 5'UTR act – activators of APP 5'UTR luciferase reporter, primary screen, SH-SY5Y cells. 1% of 190,000 active. SH-SY5Y APP 5'UTR luciferase reporter, luminescence; zero percent = DMSO vehicle wells. activation, % at 2 µM;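 active = activation above a set limit, based on mean plus 3 SD of controls, cut at about 140% in these data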
# Starred values were filed as active, the others as inactive; · = no result given. An excerpt weighted towards active compounds, which were near 4.3% of everything screened.
SMILES,FLuc inhib CS,STAT1 act,FLuc act counter,NF-kB neuron act,APP 5'UTR act
Cc1cc(=O)[nH]c(SCn2nnc3ccccc3c2=O)n1,-10,100,1.1,1.1,-1
Cc1nc2sc(C(=O)c3ccccc3)c(N)c2c(C)c1C,12,114,0.9,·,13
Cc1ccc(-c2cc(C(=O)N3CCOCC3)c3ccccc3n2)cc1,41,102,0.6,1,20
COc1ccccc1C1CN(c2ccc(F)cc2F)N=C1c1cccs1 (stereo unspecified),-4,95,1,0.98,-28
CCOC(=O)c1sc(-c2ccc(F)cc2)cc1N,13,125,0.9,2.1,95
CCc1ccc(NC(=O)C2C3/C=C\CCCCC32)cc1 (stereo unspecified),5,115,0.9,1.9,71
CC(C)(C)OC(=O)N/N=C\c1cccnc1,78*,114,0.2,1.7,15
Fc1cccc2sc(Nc3nnc(-c4ccco4)o3)nc12,68*,132*,0.3,2,46
CCOC(=O)Cc1csc(NC(=O)/C=C\c2ccccc2)n1,59*,108,0.4,1.7,13
COC(=O)Cc1ccc(NC(=S)N2CCN(c3cc(Cl)ccc3C)CC2)cc1,-7,88,1.1,1,-14
Nc1nc2ccc(C(=O)Nc3ccccc3)cc2s1,16,148*,0.8,2.6,88
Cc1cccnc1NC(=O)Cn1nc(-c2ccccc2)oc1=S,-4,117,1,4.2*,170*
O=C(Nc1ccc(CN2CCOCC2)cc1)c1cccc(F)c1,28,133*,0.7,2.1,76
COc1cc(Cl)ccc1NC(=O)COc1ccccc1C(=O)NN,-6,93,1.1,1.2,21
COc1cc(/C=N/Nc2ccccc2C(F)(F)F)ccc1O,1,119,1,·,9
Oc1c(/C=N/Nc2cccc3cccnc23)ccc2ccccc12,6,98,0.9,1.8,87
CC(C)(C)SCCNC(=O)CN(c1ccccc1)S(=O)(=O)c1ccccc1,-5,100,1,1,1
Cc1cccnc1NC(=S)NCCc1ccccc1,4,130*,1,2.1,62
Cc1nc2c(-c3ccc(F)cc3)cnn2c2c1CCC2,9,130*,0.9,1.8,32
Nc1ccc(SCC(=O)Nc2cccc([N+](=O)[O-])c2)cc1,-7,108,1.1,1.1,11
Brc1ccccc1C1CC(c2ccccc2)=Nc2ccccc2N1 (stereo unspecified),-1,135*,1,2.4,149*
Cc1cc(CNC(=O)C(C)n2nc(C)c([N+](=O)[O-])c2C)c2ccccc2n1 (stereo unspecified),-1,103,1,0.8,-21
O=C(CSc1nccn1-c1ncc(C(F)(F)F)cc1Cl)c1ccc(Br)cc1,-6,130*,1.1,0.61,31
Cc1ccc(-c2nc(-c3ccccn3)no2)cc1,97*,17,0,0.3,-39
OCCNC(=S)NCCc1ccccc1,-2,88,1,0.97,6
SMILES,FLuc inhib CS,STAT1 act,FLuc act counter,NF-kB neuron act,APP 5'UTR act
O=C1C2C3C=CC(CC3)C2C(=O)N1/N=C/c1ccc(O)c(O)c1 (stereo unspecified),42,106,0.6,2.1,2
O=C(Nc1ccc2c(c1)CCC2)c1cnc(Cl)c(Cl)c1,-2,135*,1,3.8*,149*
Cc1cc(C(=O)OCC(=O)NCc2ccc(Cl)cc2)c(C)o1,1,107,1,1,1
Cc1nc(-c2ccc(C(=O)NCCO)cc2)cs1,24,107,0.8,1.3,20
CCOC(=O)c1sc(NC(=O)c2cccs2)cc1C,71*,138*,0.3,4*,168*
CCc1ccc(C(=O)/C=C/c2cnn(C)c2C)s1,86*,129*,0.1,11*,174*
COc1ccccc1C(=O)Nc1ccc2c(c1)nc1n2CCSC1,78*,128,0.2,1.9,130
Cc1nn(-c2ccccc2)c(Cl)c1/C=N/O,-3,109,1,1.2,7
CC(/C=C/c1ccccc1F)=N\NC(=O)c1ccccc1,8,133*,0.9,2.7,80
Fc1ccc(NC(=S)Nc2nccs2)cc1,3,110,1,9.1*,71
COc1cccc(C(=O)Cn2c(=N)n(C)c3ccccc32)c1,32,84,0.7,4.4*,229*
COc1ccc(C(C)=O)cc1COC(=O)c1cccnc1SC,-9,98,1.1,3.9*,-2
Nc1nc(Nc2ccccc2)nc2ccccc12,88*,105,0.1,5.5*,155*
Cc1ccc(C(=O)Nc2ccncc2)o1,-6,93,1.1,1.2,12
Oc1cccc2ccc[n+](CC(O)Cn3c4ccccc4c4ccccc43)c12 (stereo unspecified),0,99,1,0.67,-10
Cc1sc(NC(=O)c2ccc(Cl)s2)c(C(N)=O)c1C,29,167*,0.7,5.3*,142*
COc1ccc(S(=O)(=O)N/N=c2\oc3c(OC)cccc3cc2S(=O)(=O)c2ccc(C)cc2)cc1OC,-1,91,1,0.9,1
Cc1csc(NC(=O)c2ccc3c(=O)n4c(nc3c2)CCCCC4)n1,34,121,0.7,1.9,148*
Cc1ccccc1C(=O)N1CCC(C(=O)N2CCN(S(=O)(=O)c3ccccc3F)CC2)CC1,-1,98,1,1.2,-4
CCOc1c(Cl)cc(C(=O)Nc2ccccc2C(=O)O)cc1Cl,22,120,0.8,4*,-6
NS(=O)(=O)c1cccc(NS(=O)(=O)c2ccc(/C=C/C(=O)OCC(=O)c3ccccc3)cc2)c1,-8,96,1.1,1.1,67
O=C(O)C1CCCN(S(=O)(=O)c2ccc3c(c2)OCCO3)C1 (stereo unspecified),2,104,1,1.3,-18
c1cncc(CSc2ccc(-c3ccc4c(c3)OCO4)nn2)c1,53*,128,0.5,2.5,63
O=[N+]([O-])c1cccc(-c2nc(-c3ccccc3)no2)c1,14,138*,0.9,3.8*,118
CCOc1ccc(-c2csc(Cn3c(CN4CCN(C)CC4)nc4ccccc4c3=O)n2)cc1,-6,73,1.1,0.62,3
CCN1C(=O)C(C(=O)c2ccccc2)SC1=S (stereo unspecified),0,102,1,1.2,-26
Nc1nc(Nc2ccccc2Br)nc(C(F)(F)F)n1,-3,108,1,1.4,9
CC(=O)Nc1ccc2nc(-c3ccccn3)[nH]c2c1,51*,124,0.5,2.1,72
COc1ccc(OCCC(=O)OCC(=O)NCCc2ccccc2)cc1,-2,118,1,1.1,22
